# Measured values published in ChEMBL document CHEMBL4715802, “Novel Irreversible Agonists Acting at the A Adenosine Receptor” (J Med Chem, 2016).
# Activity calls are given as the source filed them. No cut-off for these calls is given here.
# Experiments:
# Adenosine receptor A1 [1] = molecular target: T1, Adenosine receptor A1 (Homo sapiens, UniProt P30542); test: Irreversible agonist activity at human adenosine A1 receptor expressed in Flp-In-CHO cells assessed as stimulation of ERK1/2 phosphorylation incubated for 5 mins; assay type: cell-based
# T1 sequence (P30542 whole entry): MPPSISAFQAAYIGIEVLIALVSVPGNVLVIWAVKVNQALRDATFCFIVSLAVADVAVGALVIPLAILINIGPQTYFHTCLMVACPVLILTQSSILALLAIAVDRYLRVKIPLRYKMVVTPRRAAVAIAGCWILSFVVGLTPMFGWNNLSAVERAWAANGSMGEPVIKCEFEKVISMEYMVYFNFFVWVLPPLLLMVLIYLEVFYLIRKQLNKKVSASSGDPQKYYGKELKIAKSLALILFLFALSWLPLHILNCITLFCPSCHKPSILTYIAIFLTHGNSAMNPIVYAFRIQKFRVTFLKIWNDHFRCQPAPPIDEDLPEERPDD
# Flp-In-CHO [2] = test: Stimulation of ERK1/2 phosphorylation in Flp-In-CHO cells incubated for 5 mins; assay type: cell-based; conditions: Cricetulus griseus
# Outline: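 A1AR-FlpInCHO cells were seeded at 4×10^4/well and serum-starved for about 18 h. Cells were stimulated with agonist for 5 min at 37°C, then lysed, and pERK1/2 was detected by SureFire. […] Curves were fitted for pEC50 and Emax. Three experiments in duplicate.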
# [3] = molecular target: T2, Adenosine receptor A1 (Homo sapiens) (UniProt P30542); test: Irreversible agonist activity at human adenosine A1 receptor expressed in Flp-In-CHO cells assessed as induction of positive change of cellular impedance at 1 uM incubated for 2 hrs by xCELLigence real-time cell analysis; assay type: cell-based; conditions: filed as agonist
# T2 sequence (whole entry): T1 sequence (P30542 whole entry)
# Outline: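 A1AR-FlpInCHO cells were serum-starved for about 18 h and equilibrated for at least 1 h at 37°C. 1 µM agonist or vehicle was added and impedance was recorded at 15 s intervals. […] Three experiments in duplicate.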
# [4] = molecular target: T2, Adenosine receptor A1 (Homo sapiens); test: Irreversible agonist activity at human adenosine A1 receptor expressed in Flp-In-CHO cells assessed as induction of positive change of cellular impedance at 1 uM incubated for 1.5 hrs followed by addition of 1 uM A1AR selective antagonist SLV320 by xCELLigence real-time cell analysis; assay type: cell-based; conditions: filed as agonist
# Outline: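 A1AR-FlpInCHO cells were seeded at 4×10^4/well, serum-starved for about 18 h, and equilibrated in the impedance reader for at least 1 h at 37°C. Cells were exposed to 1 µM agonist and impedance was recorded every 15 s. After about 1.5–1.7 h, 1 µM SLV320 was added and recording continued. […] Three experiments in duplicate.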
# [5] = molecular target: T2, Adenosine receptor A1 (Homo sapiens); test: Binding affinity to human adenosine A1 receptor expressed in Sf9 cells assessed protein melting temperature at 10 uM incubated for 30 mins by Thermo-fluor assay; assay type: cell membranes; conditions: Cell membrane, filed as agonist
# Outline: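 Human A1AR was purified from Sf9 cells in LMNG/CHS. 0.2 µg receptor was incubated with 10 µM compound for 20 h at 4°C in HEPES pH 7.5 buffer with ADA. CPM dye at 10 µM final was added for 30 min at rt. The sample was heated from 4 to 80°C in 3° steps, holding 90 s each, and fluorescence was read at 380/470 nm to derive Tm. Three experiments in duplicate.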
# Adenosine receptor A1 [6] = molecular target: T1, Adenosine receptor A1; test: Irreversible agonist activity at human adenosine A1 receptor expressed in Flp-In-CHO cells assessed as effect on forskolin-induced cAMP accumulation incubated for 30 mins by LANCE cAMP detection assay; assay type: functional, cell-based
# Outline: (§1)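 For Gi/o-coupled A1 or A3 FlpInCHO cells, cells were preincubated for 30 min at 37°C in stimulation buffer containing 10 µM rolipram. Agonist (10 pM–10 µM) was then added with 3 µM forskolin for 30 min at 37°C. The reaction was stopped with ethanol, cells were lysed, and cAMP was read by LANCE TR-FRET. Three to four experiments in duplicate.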
# Adenosine receptor A2a = Adenosine receptor A2a (Homo sapiens, UniProt P29274); test: Irreversible agonist activity at human adenosine A2A receptor expressed in Flp-In-CHO cells assessed as effect on forskolin-induced cAMP accumulation incubated for 30 mins by LANCE cAMP detection assay; assay type: functional, cell-based
# Adenosine receptor A2b = molecular target: T3, Adenosine receptor A2b (Homo sapiens, UniProt P29275); test: Irreversible agonist activity at human adenosine A2B receptor expressed in Flp-In-CHO cells assessed as effect on forskolin-induced cAMP accumulation incubated for 30 mins by LANCE cAMP detection assay; assay type: functional, cell-based
# T3 sequence (P29275 whole entry): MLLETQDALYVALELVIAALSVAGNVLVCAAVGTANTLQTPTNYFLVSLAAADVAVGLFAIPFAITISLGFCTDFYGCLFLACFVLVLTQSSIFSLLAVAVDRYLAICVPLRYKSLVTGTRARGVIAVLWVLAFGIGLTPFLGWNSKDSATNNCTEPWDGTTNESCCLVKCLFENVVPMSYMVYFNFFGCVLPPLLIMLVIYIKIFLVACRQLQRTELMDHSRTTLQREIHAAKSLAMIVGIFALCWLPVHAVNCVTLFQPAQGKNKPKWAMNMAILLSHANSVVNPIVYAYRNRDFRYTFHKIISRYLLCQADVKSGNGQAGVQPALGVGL
# Outline: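 A2BAR-FlpInCHO cells in stimulation buffer with rolipram were exposed to agonist with no preincubation, then stopped with ethanol, lysed, and cAMP was detected by LANCE. Three to four experiments in duplicate.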
# Adenosine receptor A3 = molecular target: T4, Adenosine receptor A3 (Homo sapiens, UniProt P0DMS8); test: Irreversible agonist activity at human adenosine A3 receptor expressed in Flp-In-CHO cells assessed as effect on forskolin-induced cAMP accumulation incubated for 30 mins by LANCE cAMP detection assay; assay type: functional, cell-based
# T4 sequence (P0DMS8 whole entry): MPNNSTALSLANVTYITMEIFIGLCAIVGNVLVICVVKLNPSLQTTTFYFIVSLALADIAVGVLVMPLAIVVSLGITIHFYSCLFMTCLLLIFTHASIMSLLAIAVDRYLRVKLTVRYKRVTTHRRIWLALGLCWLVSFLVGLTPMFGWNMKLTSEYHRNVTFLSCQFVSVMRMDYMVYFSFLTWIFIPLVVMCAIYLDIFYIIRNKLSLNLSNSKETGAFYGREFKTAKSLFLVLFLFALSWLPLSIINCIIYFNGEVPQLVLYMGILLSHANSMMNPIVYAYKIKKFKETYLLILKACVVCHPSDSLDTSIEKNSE
# Outline: as §1, with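 “TR-FRET. […]” for “TR-FRET.”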
# Flp-In-CHO [7] = test: Effect on forskolin-induced cAMP accumulation in Flp-In-CHO cells incubated for 30 mins by LANCE cAMP detection assay; assay type: functional, cell-based; conditions: Cricetulus griseus
# [8] = molecular target: T2, Adenosine receptor A1 (Homo sapiens); test: Binding affinity to human adenosine A1 receptor expressed in Flp-In-CHO cell membranes assessed as [3H]DPCPX binding level at 10 uM incubated for 1 hr followed by washing by liquid scintillation counting based equilibrium radioligand binding assay; conditions: Cell membrane
# Outline: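 Membranes from A1AR-FlpInCHO cells were pre-incubated with 10 µM ligand in PBS with 1 unit ADA for 1 h at 37°C. They were then washed 3× with PBS, with 1 h at 37°C between washes, and resuspended in HME buffer. [3H]DPCPX at 0.1–12 nM was bound for 1 h at 37°C, filtered and β-counted. Nonspecific binding was defined with 1 µM SLV320. Results are expressed as % of buffer-pretreated Bmax, from three experiments in duplicate.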
# [9] = molecular target: T2, Adenosine receptor A1 (Homo sapiens); test: Binding affinity to human adenosine A1 receptor expressed in Flp-In-CHO cell membranes assessed as basal [35S]GTP-gamma-S incorporation level at 10 uM incubated for 40 mins followed by washing by liquid scintillation counting; conditions: Cell membrane
# Outline: (§2)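 Membranes were pretreated with 10 µM ligand and washed as for the [3H]DPCPX assay. […] 300 pM [35S]GTPγS was then added for 40 min at 20°C, followed by filtration and counting. Values are normalised to NECA-stimulated vehicle-pretreated membranes.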
# [10] = molecular target: T2, Adenosine receptor A1 (Homo sapiens); test: Binding affinity to human adenosine A1 receptor expressed in NECA-pre-treated Flp-In-CHO cell membranes assessed as [35S]GTP-gamma-S incorporation level at 10 uM incubated for 40 mins followed by washing by liquid scintillation counting; conditions: Cell membrane; outline: as §2
# [11] = molecular target: T2, Adenosine receptor A1 (Homo sapiens); conditions: Sf9, Cell membrane, filed as agonist, dose 10.0 µM, time 30.0 min
# Chain of Adenosine receptor A2a (P29274 whole entry): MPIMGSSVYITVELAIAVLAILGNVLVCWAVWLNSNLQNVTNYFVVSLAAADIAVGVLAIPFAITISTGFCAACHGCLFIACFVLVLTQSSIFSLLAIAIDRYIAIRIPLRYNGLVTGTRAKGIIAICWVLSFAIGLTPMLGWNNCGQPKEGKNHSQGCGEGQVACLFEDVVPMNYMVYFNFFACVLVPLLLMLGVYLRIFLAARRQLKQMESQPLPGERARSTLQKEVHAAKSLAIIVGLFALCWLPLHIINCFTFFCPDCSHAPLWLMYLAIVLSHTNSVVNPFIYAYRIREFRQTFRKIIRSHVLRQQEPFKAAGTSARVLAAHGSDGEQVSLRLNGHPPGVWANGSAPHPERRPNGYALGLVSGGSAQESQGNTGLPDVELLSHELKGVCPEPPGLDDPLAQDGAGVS
compound,measurement,setting,value
O=C(NCCCCCCCCCCNc1ncnc2c1ncn2[C@@H]1O[C@H](CO)[C@@H](O)[C@H]1O)C1=CC2C=CC1CC2 (stereo partly drawn),EC50,Adenosine receptor A1 [1],25.1 nM
same,Activity,Flp-In-CHO [2],inactive
OC[C@H]1O[C@@H](n2cnc3c(NCCCCCCN=C=S)ncnc32)[C@H](O)[C@@H]1O,Activity,Flp-In-CHO [2],inactive
O=C(NCCCCCCNc1ncnc2c1ncn2[C@@H]1O[C@H](CO)[C@@H](O)[C@H]1O)C1=CC2C=CC1CC2 (stereo partly drawn),EC50,Adenosine receptor A1 [1],15.8 nM
same,Activity,Flp-In-CHO [2],inactive
OC[C@H]1O[C@@H](n2cnc3c(Nc4ccc(CN=C=S)cc4)ncnc32)[C@H](O)[C@@H]1O,Activity,[3],Active
same,EC50,Adenosine receptor A1 [1],20 nM
same,Activity,Flp-In-CHO [2],inactive
same,Activity,[4],Active
same,Tm,[5],42.7 °C
same,EC50,Adenosine receptor A1 [6],269 nM
same,EC50,Adenosine receptor A2a,646 nM
same,EC50,Adenosine receptor A2b,708 nM
same,EC50,Adenosine receptor A3,347 nM
same,Activity,Flp-In-CHO [7],inactive
O=C(NCc1ccc(Nc2ncnc3c2ncn3[C@@H]2O[C@H](CO)[C@@H](O)[C@H]2O)cc1)c1ccc(S(=O)(=O)F)cc1,Activity,[3],Active
same,EC50,Adenosine receptor A1 [1],1 nM
same,Activity,Flp-In-CHO [2],inactive
same,Activity,[4],Active
same,Activity,[8]; filed as agonist,16%
same,Activity,[9],134%
same,Activity,[10]; filed as agonist,Active
same,Tm,[5],46.7 °C
same,EC50,Adenosine receptor A1 [6],0.912 nM
same,EC50,Adenosine receptor A2b,117 nM
same,EC50,Adenosine receptor A3,135 nM
same,Activity,Flp-In-CHO [7],inactive
O=C(NCc1ccc(Nc2ncnc3c2ncn3[C@@H]2O[C@H](CO)[C@@H](O)[C@H]2O)cc1)C1=CC2C=CC1CC2 (stereo partly drawn),Activity,[3],Active
same,EC50,Adenosine receptor A1 [1],1.58 nM
same,Activity,Flp-In-CHO [2],inactive
O=C(NCCCCCCNc1ncnc2c1ncn2[C@@H]1O[C@H](CO)[C@@H](O)[C@H]1O)c1ccc(S(=O)(=O)F)cc1,Activity,Flp-In-CHO [2],inactive
CCNC(=O)[C@H]1O[C@@H](n2cnc3c(N)ncnc32)[C@H](O)[C@@H]1O,Activity,[3],Active
same,Activity,Flp-In-CHO [2],inactive
same,Activity,[8],108%
same,Activity,[9],57%
same,Activity,[10],99%
same,Tm,[5],38.7 °C
same,Activity,Flp-In-CHO [7],inactive
same,ΔTm,[11],4 °C
OC[C@H]1O[C@@H](n2cnc3c(Nc4ccc(CNC(=S)Nc5ccc(N=C=S)cc5)cc4)ncnc32)[C@H](O)[C@@H]1O,Activity,[3],Active
same,EC50,Adenosine receptor A1 [1],1.58 nM
same,Activity,Flp-In-CHO [2],inactive
same,Activity,[4],Active
same,Activity,[8]; filed as agonist,8%
same,Activity,[9],124%
same,Activity,[10]; filed as agonist,Active
same,Tm,[5],46.6 °C
same,EC50,Adenosine receptor A1 [6],55 nM
same,EC50,Adenosine receptor A2a,67.6 nM
same,EC50,Adenosine receptor A2b,224 nM
same,EC50,Adenosine receptor A3,44.7 nM
same,Activity,Flp-In-CHO [7],inactive
CCCn1c(=O)c2nc(C3CCCC3)[nH]c2n(CCCOC(=O)c2ccc(S(=O)(=O)F)cc2)c1=O,Activity,[8]; filed as agonist,2%
same,Activity,[9]; filed as agonist,37%
same,Activity,[10]; filed as agonist,32%
OC[C@H]1O[C@@H](n2cnc3c(NCCCCCCCCCCN=C=S)ncnc32)[C@H](O)[C@@H]1O,Activity,[3],Active
same,EC50,Adenosine receptor A1 [1],79.4 nM
same,Activity,Flp-In-CHO [2],inactive
O=C(NCCCCCCCCCCNc1ncnc2c1ncn2[C@@H]1O[C@H](CO)[C@@H](O)[C@H]1O)c1ccc(S(=O)(=O)F)cc1,Activity,Flp-In-CHO [2],inactive
OC[C@H]1O[C@@H](n2cnc3c(NCCN=C=S)ncnc32)[C@H](O)[C@@H]1O,EC50,Adenosine receptor A1 [1],158 nM
same,Activity,Flp-In-CHO [2],inactive
OC[C@H]1O[C@@H](n2cnc3c(NCCNC(=S)Nc4ccc(N=C=S)cc4)ncnc32)[C@H](O)[C@@H]1O,EC50,Adenosine receptor A1 [1],3.16 nM
same,Activity,Flp-In-CHO [2],inactive
same,Activity,[4],Active
OC[C@H]1O[C@@H](n2cnc3c(NCCCCCCCCCCNC(=S)Nc4ccc(N=C=S)cc4)ncnc32)[C@H](O)[C@@H]1O,Activity,Flp-In-CHO [2],inactive
O[C@H]1CC[C@H](Nc2nc(-c3ccccc3)nc3[nH]ccc23)CC1,Activity,[10]; filed as agonist,37%
OC[C@H]1O[C@@H](n2cnc3c(NCCCCCCNC(=S)Nc4ccc(N=C=S)cc4)ncnc32)[C@H](O)[C@@H]1O,Activity,Flp-In-CHO [2],inactive
O=C(NCCNc1ncnc2c1ncn2[C@@H]1O[C@H](CO)[C@@H](O)[C@H]1O)C1=CC2C=CC1CC2 (stereo partly drawn),Activity,Flp-In-CHO [2],inactive
